Here are results for two compounds from ChEMBL document CHEMBL4414562, “Discovery of the First in Vivo Active Inhibitors of the Soluble Epoxide Hydrolase Phosphatase Domain” (J Med Chem, 2019).

As a reminder, the Kd is the concentration at which binding is half-saturated. One may read the IC50 as the point on the concentration scale where inhibition reaches its midpoint. The low end stands for greater potency, the high end for weaker potency.

Assay [1] concerns Rattus norvegicus. Kind of assay: Inhibition of sEH-H in Sprague-Dawley rat assessed as effect on ratio of 14,15-EET to 14,15-DHET in plasma at 30 mg/kg, po after 8 hrs by LC-MS/MS analysis. Type of assay: functional, organism-based. The procedure, abridged:
(§1)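 Male Sprague-Dawley rats given a single oral dose of 30 mg/kg or vehicle (n = 3 per group). Plasma collected 8 h later. Epoxy fatty acid/diol ratios and LPA/corresponding MAG ratios quantified by LC−MS/MS.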

For another assay, the species on record is Homo sapiens. The assay can be described thus: Inhibition of soluble epoxide hydrolase N-terminal phosphatase domain in human PBMC assessed as reduction in MAG/LPA ratio at 30 uM incubated for 24 hrs by LC-MS/MS analysis.
Assay [2] deals with T1, Oxysterols receptor LXR-alpha (Homo sapiens) (UniProt Q13133).
T1 sequence (whole entry): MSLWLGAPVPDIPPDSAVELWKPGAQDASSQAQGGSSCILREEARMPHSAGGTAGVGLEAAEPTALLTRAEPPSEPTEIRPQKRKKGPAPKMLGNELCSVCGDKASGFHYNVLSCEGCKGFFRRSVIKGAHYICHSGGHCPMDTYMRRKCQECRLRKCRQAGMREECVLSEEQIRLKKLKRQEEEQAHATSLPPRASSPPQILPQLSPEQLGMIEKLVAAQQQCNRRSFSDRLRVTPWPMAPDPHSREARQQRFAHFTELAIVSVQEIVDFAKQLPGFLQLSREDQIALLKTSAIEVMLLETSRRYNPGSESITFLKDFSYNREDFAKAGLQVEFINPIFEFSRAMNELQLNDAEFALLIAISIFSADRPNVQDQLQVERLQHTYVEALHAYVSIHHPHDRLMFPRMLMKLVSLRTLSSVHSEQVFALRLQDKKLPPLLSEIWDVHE
Kind of assay: Activation of Gal4-fused human LXRalpha LBD transfected in HEK293T cells at 10 uM after 12 to 14 hrs by luciferase reporter gene assay. The assay is classed as cell-based. In outline:
(§2)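 Gal4–human nuclear receptor LBD fusion (pFA-CMV-hNR-LBD) co-transfected with pFR-Luc and pRL-SV40 (Lipofectamine LTX) into HEK293T cells seeded the day before. 5 h post-transfection, compound added in Opti-MEM with 0.1% DMSO and incubated 12−14 h. Dual-Glo firefly/Renilla luciferase read. Activation expressed relative to reference agonist at 1 μM. Triplicates, ≥3 independent experiments.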
Background: Reporter assays use an easily measured gene product as a stand-in for the process of interest.

Assay [3] deals with Rattus norvegicus. The assay can be described thus: Inhibition of sEH-P in Sprague-Dawley rat assessed as effect on ratio of sn1-18:2 LPA to corresponding monoacylglycerol species in plasma at 30 mg/kg, po after 8 hrs by LC-MS/MS analysis. The assay is classed as functional, organism-based. The procedure, abridged: as §1
A short description of assay [4]: Binding affinity to hexa-His-tagged human soluble epoxide hydrolase N-terminal phosphatase domain expressed in Escherichia coli BL21(DE3) by ITC assay. In outline: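 Inverse-mode ITC with 185 μM freshly prepared sEH-P in the syringe and inhibitor in the cell. Both in 50 mM acetate, 10 mM MgCl2, 5% glycerol, pH 5.75 with 2% DMSO. Run at 25 °C, 350 rpm stirring, 20−25 injections of 8−10 μL, 200 s spacing. Inhibitor concentration chosen to optimize curve shape. Heats fitted to a single-site model.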

Assay [5] concerns Rattus norvegicus. The assay can be described thus: Inhibition of sEH-H in Sprague-Dawley rat assessed as effect on ratio of 12,13-EpOME to 12,13-DiHOME in plasma at 30 mg/kg, po after 8 hrs by LC-MS/MS analysis. The assay is classed as functional, organism-based. The procedure, abridged: as §1
Assay [6] addresses T2, Peroxisome proliferator-activated receptor alpha (Homo sapiens) (UniProt Q07869).
T2 sequence (whole entry): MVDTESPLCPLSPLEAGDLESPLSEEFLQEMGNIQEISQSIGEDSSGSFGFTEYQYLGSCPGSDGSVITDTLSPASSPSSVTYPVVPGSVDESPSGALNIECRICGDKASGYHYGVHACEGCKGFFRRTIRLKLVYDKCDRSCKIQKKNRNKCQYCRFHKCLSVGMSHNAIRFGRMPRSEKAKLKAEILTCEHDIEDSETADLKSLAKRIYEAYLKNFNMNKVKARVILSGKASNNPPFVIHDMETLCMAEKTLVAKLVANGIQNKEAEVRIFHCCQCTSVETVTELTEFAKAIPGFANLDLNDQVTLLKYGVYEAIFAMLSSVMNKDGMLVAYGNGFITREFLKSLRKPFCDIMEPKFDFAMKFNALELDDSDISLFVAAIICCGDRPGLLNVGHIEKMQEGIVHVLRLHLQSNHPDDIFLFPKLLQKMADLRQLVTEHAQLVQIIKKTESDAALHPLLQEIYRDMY
The assay can be described thus: Activation of Gal4-fused human PPARalpha LBD transfected in HEK293T cells at 10 uM after 12 to 14 hrs by luciferase reporter gene assay. The assay is classed as cell-based. In outline: as §2

For assay [7], the system named is Rattus norvegicus. Kind of assay: Inhibition of sEH-H in Sprague-Dawley rat assessed as effect on ratio of 19,20-EpDPA […] in plasma at 30 mg/kg, po after 8 hrs by LC-MS/MS analysis. Type of assay: functional, organism-based. In outline: as §1
Assay [8] has as its target T3, Bifunctional epoxide hydrolase 2 (Rattus norvegicus, UniProt P80299).
T3 sequence (P80299 whole entry): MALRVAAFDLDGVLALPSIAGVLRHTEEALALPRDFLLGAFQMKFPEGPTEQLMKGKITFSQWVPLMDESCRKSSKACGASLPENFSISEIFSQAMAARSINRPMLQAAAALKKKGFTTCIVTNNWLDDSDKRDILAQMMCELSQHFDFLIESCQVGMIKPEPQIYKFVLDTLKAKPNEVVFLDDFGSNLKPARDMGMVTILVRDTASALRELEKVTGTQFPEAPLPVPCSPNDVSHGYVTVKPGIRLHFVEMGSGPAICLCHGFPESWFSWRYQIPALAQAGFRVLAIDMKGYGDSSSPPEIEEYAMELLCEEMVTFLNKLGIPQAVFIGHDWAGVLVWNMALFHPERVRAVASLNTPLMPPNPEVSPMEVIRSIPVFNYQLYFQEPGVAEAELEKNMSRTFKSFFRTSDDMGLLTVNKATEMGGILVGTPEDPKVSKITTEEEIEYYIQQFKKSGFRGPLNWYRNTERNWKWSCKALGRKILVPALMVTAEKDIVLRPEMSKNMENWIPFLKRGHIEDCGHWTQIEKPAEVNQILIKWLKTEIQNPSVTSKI
The assay can be described thus: Inhibition of phosphatase activity of full length rat soluble epoxide hydrolase pre-incubated for 30 mins before FDP substrate addition by fluorescence based assay.

Calls of active or inactive are those of the source. The rule behind the calls is not given here.

In the case of `O=C(O)CCCc1nc(-c2ccc(Cl)c(Cl)c2)c(-c2ccccc2)o1`, the inhibition result in the assay on Rattus norvegicus [1], in the assay on Rattus norvegicus [5] and in the assay with Rattus norvegicus [7] was “inactive” in each case. Besides, the inhibition entry in the assay filed under Homo sapiens and in the assay with Rattus norvegicus [3] was “Active” each time. Besides, the result in assay [2] and in assay [6] was inactive. Moreover, in assay [4], binding was put at a Kd of 0.3 µM.

Consider `O=C(O)CCc1nc(-c2ccccc2)c(-c2ccccc2)o1` [OXAPROZIN], for which the result in assay [2] and in assay [6] was inactive. This compound also yielded an IC50 in [8] of 62.5 µM.
